Key:
[1] = Genotoxicity in Salmonella typhimurium TA1535 harboring pSK1002 assessed as umu gene induction at 0.016 mg/ml in absence of Sprague-Dawley rat liver S9 fraction after by SOS/umu assay relative to control; type: toxicity, organism-based; conditions: salmonella enterica subsp. enterica serovar typhimurium, read-out: FC
[2] = Genotoxicity in Salmonella typhimurium TA1535 harboring pSK1002 assessed as survival at 0.004 mg/ml in absence of Sprague-Dawley rat liver S9 fraction after by SOS/umu assay relative to control; type: toxicity, organism-based; conditions: salmonella enterica subsp. enterica serovar typhimurium, read-out: Survival
[3] = Genotoxicity in Salmonella typhimurium TA1535 harboring pSK1002 assessed as umu gene induction at 0.004 mg/ml in presence of Sprague-Dawley rat liver S9 fraction after by SOS/umu assay relative to control; type: toxicity, organism-based; conditions: salmonella enterica subsp. enterica serovar typhimurium, read-out: FC
[4] = Genotoxicity in Salmonella typhimurium TA1535 harboring pSK1002 assessed as umu gene induction at 0.004 mg/ml in absence of Sprague-Dawley rat liver S9 fraction after by SOS/umu assay relative to control; type: toxicity, organism-based; conditions: salmonella enterica subsp. enterica serovar typhimurium, read-out: FC
[5] = Genotoxicity in Salmonella typhimurium TA1535 harboring pSK1002 assessed as survival at 0.001 mg/ml in presence of Sprague-Dawley rat liver S9 fraction after by SOS/umu assay relative to control; type: toxicity, organism-based; conditions: salmonella enterica subsp. enterica serovar typhimurium, read-out: Survival
[6] = Genotoxicity in Salmonella typhimurium TA1535 harboring pSK1002 assessed as survival at 0.063 mg/ml in presence of Sprague-Dawley rat liver S9 fraction after by SOS/umu assay relative to control; type: toxicity, organism-based; conditions: salmonella enterica subsp. enterica serovar typhimurium, read-out: Survival
[7] = Genotoxicity in Salmonella typhimurium TA1535 harboring pSK1002 assessed as survival at 0.002 mg/ml in presence of Sprague-Dawley rat liver S9 fraction after by SOS/umu assay relative to control; type: toxicity, organism-based; conditions: salmonella enterica subsp. enterica serovar typhimurium, read-out: Survival
[8] = Genotoxicity in Salmonella typhimurium TA1535 harboring pSK1002 assessed as umu gene induction at 0.001 mg/ml in presence of Sprague-Dawley rat liver S9 fraction after by SOS/umu assay relative to control; type: toxicity, organism-based; conditions: salmonella enterica subsp. enterica serovar typhimurium, read-out: FC
[9] = Genotoxicity in Salmonella typhimurium TA1535 harboring pSK1002 assessed as umu gene induction at 0.016 mg/ml in presence of Sprague-Dawley rat liver S9 fraction after by SOS/umu assay relative to control; type: toxicity, organism-based; conditions: salmonella enterica subsp. enterica serovar typhimurium, read-out: FC
[10] = tested on: Plasmodium falciparum; test: Antiplasmodial activity against chloroquine-sensitive Plasmodium falciparum 3D7 by [3H]-hypoxanthine incorporation assay; type: functional, organism-based
Summary of the method: (§1)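 Blood-stage P. falciparum 3D7 and FCR-3 were tested by a modified [3H]-hypoxanthine incorporation assay. Chloroquine was the reference in all runs.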

[11] = Genotoxicity in Salmonella typhimurium TA1535 harboring pSK1002 assessed as umu gene induction at 0.125 mg/ml in absence of Sprague-Dawley rat liver S9 fraction after by SOS/umu assay relative to control; type: toxicity, organism-based; conditions: salmonella enterica subsp. enterica serovar typhimurium, read-out: FC
[12] = Genotoxicity in Salmonella typhimurium TA1535 harboring pSK1002 assessed as survival at 0.008 mg/ml in absence of Sprague-Dawley rat liver S9 fraction after by SOS/umu assay relative to control; type: toxicity, organism-based; conditions: salmonella enterica subsp. enterica serovar typhimurium, read-out: Survival
[13] = Genotoxicity in Salmonella typhimurium TA1535 harboring pSK1002 assessed as umu gene induction at 0.063 mg/ml in absence of Sprague-Dawley rat liver S9 fraction after by SOS/umu assay relative to control; type: toxicity, organism-based; conditions: salmonella enterica subsp. enterica serovar typhimurium, read-out: FC
[14] = Genotoxicity in Salmonella typhimurium TA1535 harboring pSK1002 assessed as umu gene induction at 0.002 mg/ml in absence of Sprague-Dawley rat liver S9 fraction after by SOS/umu assay relative to control; type: toxicity, organism-based; conditions: salmonella enterica subsp. enterica serovar typhimurium, read-out: FC
[15] = Genotoxicity in Salmonella typhimurium TA1535 harboring pSK1002 assessed as survival at 0.016 mg/ml in presence of Sprague-Dawley rat liver S9 fraction after by SOS/umu assay relative to control; type: toxicity, organism-based; conditions: salmonella enterica subsp. enterica serovar typhimurium, read-out: Survival
[16] = Genotoxicity in Salmonella typhimurium TA1535 harboring pSK1002 assessed as umu gene induction at 0.001 mg/ml in absence of Sprague-Dawley rat liver S9 fraction after by SOS/umu assay relative to control; type: toxicity, organism-based; conditions: salmonella enterica subsp. enterica serovar typhimurium, read-out: FC
[17] = Genotoxicity in Salmonella typhimurium TA1535 harboring pSK1002 assessed as umu gene induction at 0.008 mg/ml in presence of Sprague-Dawley rat liver S9 fraction after by SOS/umu assay relative to control; type: toxicity, organism-based; conditions: salmonella enterica subsp. enterica serovar typhimurium, read-out: FC
[18] = Genotoxicity in Salmonella typhimurium TA1535 harboring pSK1002 assessed as survival at 0.004 mg/ml in presence of Sprague-Dawley rat liver S9 fraction after by SOS/umu assay relative to control; type: toxicity, organism-based; conditions: salmonella enterica subsp. enterica serovar typhimurium, read-out: Survival
[19] = Genotoxicity in Salmonella typhimurium TA1535 harboring pSK1002 assessed as survival at 0.008 mg/ml in presence of Sprague-Dawley rat liver S9 fraction after by SOS/umu assay relative to control; type: toxicity, organism-based; conditions: salmonella enterica subsp. enterica serovar typhimurium, read-out: Survival
[20] = Genotoxicity in Salmonella typhimurium TA1535 harboring pSK1002 assessed as survival at 0.002 mg/ml in absence of Sprague-Dawley rat liver S9 fraction after by SOS/umu assay relative to control; type: toxicity, organism-based; conditions: salmonella enterica subsp. enterica serovar typhimurium, read-out: Survival
[21] = Genotoxicity in Salmonella typhimurium TA1535 harboring pSK1002 assessed as umu gene induction at 0.063 mg/ml in presence of Sprague-Dawley rat liver S9 fraction after by SOS/umu assay relative to control; type: toxicity, organism-based; conditions: salmonella enterica subsp. enterica serovar typhimurium, read-out: FC
[22] = Genotoxicity in Salmonella typhimurium TA1535 harboring pSK1002 assessed as survival at 0.125 mg/ml in absence of Sprague-Dawley rat liver S9 fraction after by SOS/umu assay relative to control; type: toxicity, organism-based; conditions: salmonella enterica subsp. enterica serovar typhimurium, read-out: Survival
[23] = tested on: Plasmodium falciparum; test: Antiplasmodial activity against multidrug-resistant Plasmodium falciparum FCR-3 by [3H]-hypoxanthine incorporation assay; type: functional, organism-based, FCR-3/Gambia; summary of the method: as §1
[24] = Genotoxicity in Salmonella typhimurium TA1535 harboring pSK1002 assessed as survival at 0.125 mg/ml in presence of Sprague-Dawley rat liver S9 fraction after by SOS/umu assay relative to control; type: toxicity, organism-based; conditions: salmonella enterica subsp. enterica serovar typhimurium, read-out: Survival
[25] = Genotoxicity in Salmonella typhimurium TA1535 harboring pSK1002 assessed as umu gene induction at 0.008 mg/ml in absence of Sprague-Dawley rat liver S9 fraction after by SOS/umu assay relative to control; type: toxicity, organism-based; conditions: salmonella enterica subsp. enterica serovar typhimurium, read-out: FC
[26] = Genotoxicity in Salmonella typhimurium TA1535 harboring pSK1002 assessed as survival at 0.031 mg/ml in presence of Sprague-Dawley rat liver S9 fraction after by SOS/umu assay relative to control; type: toxicity, organism-based; conditions: salmonella enterica subsp. enterica serovar typhimurium, read-out: Survival
[27] = Genotoxicity in Salmonella typhimurium TA1535 harboring pSK1002 assessed as umu gene induction at 0.031 mg/ml in presence of Sprague-Dawley rat liver S9 fraction after by SOS/umu assay relative to control; type: toxicity, organism-based; conditions: salmonella enterica subsp. enterica serovar typhimurium, read-out: FC
[28] = Genotoxicity in Salmonella typhimurium TA1535 harboring pSK1002 assessed as umu gene induction at 0.002 mg/ml in presence of Sprague-Dawley rat liver S9 fraction after by SOS/umu assay relative to control; type: toxicity, organism-based; conditions: salmonella enterica subsp. enterica serovar typhimurium, read-out: FC
[29] = Genotoxicity in Salmonella typhimurium TA1535 harboring pSK1002 assessed as survival at 0.016 mg/ml in absence of Sprague-Dawley rat liver S9 fraction after by SOS/umu assay relative to control; type: toxicity, organism-based; conditions: salmonella enterica subsp. enterica serovar typhimurium, read-out: Survival
[30] = Genotoxicity in Salmonella typhimurium TA1535 harboring pSK1002 assessed as survival at 0.001 mg/ml in absence of Sprague-Dawley rat liver S9 fraction after by SOS/umu assay relative to control; type: toxicity, organism-based; conditions: salmonella enterica subsp. enterica serovar typhimurium, read-out: Survival
[31] = Plasmodium falciparum, FCR-3/Gambia, 3 h

Compound | fold induction at 0.016 mg/ml [1] | viability at 0.004 mg/ml [2] [%] | fold induction at 0.004 mg/ml [3] | fold induction at 0.004 mg/ml [4] | viability at 0.001 mg/ml [5] [%] | viability at 0.063 mg/ml [6] [%] | viability at 0.002 mg/ml [7] [%] | fold induction at 0.001 mg/ml [8] | fold induction at 0.016 mg/ml [9] | fold induction at 0.125 mg/ml [11] | viability at 0.008 mg/ml [12] [%] | fold induction at 0.063 mg/ml [13] | fold induction at 0.002 mg/ml [14] | viability at 0.016 mg/ml [15] [%] | fold induction at 0.001 mg/ml [16] | fold induction at 0.008 mg/ml [17] | viability at 0.004 mg/ml [18] [%] | viability at 0.008 mg/ml [19] [%] | viability at 0.002 mg/ml [20] [%] | fold induction at 0.063 mg/ml [21] | other results
N#Cc1ccc(N2CCC(NCCC(O)c3ccc(F)c4ccccc34)CC2)c(C(F)(F)F)c1 (stereo in doubt; 72) | 0.8 | 33.3 | 0.7 | 0.9 | 121 | 85.2 | 136 | 0.8 | 0.6 | 0.2 | 32.9 | 0.3 | 1.3 | 36.3 | 1 | 1.3 | 136 | 52.9 | 110 | 0.2 | IC50 [10]: 130 nM; viability at 0.125 mg/ml [22]: 62.4%; IC50 [23]: 80 nM; viability at 0.125 mg/ml [24]: 91%; fold induction at 0.008 mg/ml [25]: 0.8; viability at 0.031 mg/ml [26]: 35%; fold induction at 0.031 mg/ml [27]: 0.6; fold induction at 0.002 mg/ml [28]: 1; viability at 0.016 mg/ml [29]: 28.3%; viability at 0.001 mg/ml [30]: 132%
COc1ccccc1C1=CCN(CCC(O)c2ccc(F)cc2)CC1 (stereo not given) | 1 | 104 | 1.1 | 1.1 | 103 | 91 | 87.2 | 1.2 | 1.2 | 1 | 111 | 0.9 | 1.1 | 78.9 | 1 | 1 | 82.3 | 88.3 | 103 | 0.9 | IC50 ([10]; Plasmodium falciparum, 3D7): 2820 nM; viability at 0.125 mg/ml [22]: 107%; IC50 [23, 31]: 1320 nM; viability at 0.125 mg/ml [24]: 88.5%; fold induction at 0.008 mg/ml [25]: 1; viability at 0.031 mg/ml [26]: 81.8%; fold induction at 0.031 mg/ml [27]: 1; fold induction at 0.002 mg/ml [28]: 1.1; viability at 0.016 mg/ml [29]: 106%; viability at 0.001 mg/ml [30]: 114%
Nc1ccc(N2CCC(NCCC(O)c3ccc(F)c4ccccc34)CC2)c(C(F)(F)F)c1 (stereo not given) | 0.8 | 38.7 | 1.1 | 0.8 | 119 | 55.7 | 116 | 0.6 | 1.4 | 0.4 | 27.7 | 0.6 | 0.7 | 32.4 | 1.1 | 1.1 | 116 | 104 | 150 | 0.4 | IC50 ([10]; Plasmodium falciparum, 3D7): 140 nM; viability at 0.125 mg/ml [22]: 32.4%; IC50 [23, 31]: 80 nM; viability at 0.125 mg/ml [24]: 107%; fold induction at 0.008 mg/ml [25]: 1; viability at 0.031 mg/ml [26]: 39.1%; fold induction at 0.031 mg/ml [27]: 1; fold induction at 0.002 mg/ml [28]: 1.4; viability at 0.016 mg/ml [29]: 28.3%; viability at 0.001 mg/ml [30]: 101%
